The source made the active and inactive calls.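 How the source made its calls, unless noted: active means NADPH fluorescence slope more negative than the mean of all samples by about 3 SD, 99.7% confidence; inactive means the rest.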
Columns and labels:
[1] = inhibitors of TNFa-induced NFkB p65 translocation, primary screen, imaging, HUVEC, MLSMR starter and 10KST1 sets (AID 438;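 active means inhibition above 20% together with a positive visual image hit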;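 further: compound added about 3h40 before a 20 min TNFalpha stimulation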;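 on inhibition: signal is the nuclear over cytoplasmic p65 intensity ratio per well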); conditions: HUVEC TNFa-induced p65 nuclear translocation; cell count: measured here: nuclei count (cytotoxicity indicator), at 2.08 µM; inhibition: at 2 µM, stronger effect = higher value, 0% TNFa-plus-vehicle, 100% no-TNFa wells
[2] = inhibitors of E-selectin induction by TNFa, primary screen, imaging, HUVEC, immunofluorescence, MLSMR starter and 10KST1 sets (AID 487;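 active means visually confirmed hit in the image check and inhibition above 20%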;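 on inhibition: signal is fraction of cell area covered by stained E-selectin grains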;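 on nuclei count: 100% = median nuclei count of all wells on the same plate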); conditions: HUVEC TNFalpha-induced E-selectin immunofluorescence imaging, at 2 µM; inhibition: stronger effect = higher value; nuclei count: measured here: cell number, toxicity
[3] = DUSP6 inhibitors restoring Erk phosphorylation by chemical complementation, primary imaging in DUSP6-transfected HeLa (AID 609;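 active means compounds giving at least 50% inhibition in the cell-based MKP-3 phosphatase rescue imaging test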;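 on inhibition: phospho-Erk level distribution per well compared with pooled transfected vehicle control wells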); conditions: HeLa MKP-3 transfected, phospho-Erk imaging KS statistic, at 10 µM, cells stimulated with TPA for 15 min
[4] = target: Dual specificity protein phosphatase 6 (Homo sapiens) (UniProt Q16828); assay: as above; conditions: HeLa MKP-3 transfected, phospho-Erk imaging KS statistic; at 10 µM; stronger effect = higher value; cells stimulated with TPA for 15 min
Dual specificity protein phosphatase 6 (Homo sapiens), sequence (Q16828 whole entry, looked up): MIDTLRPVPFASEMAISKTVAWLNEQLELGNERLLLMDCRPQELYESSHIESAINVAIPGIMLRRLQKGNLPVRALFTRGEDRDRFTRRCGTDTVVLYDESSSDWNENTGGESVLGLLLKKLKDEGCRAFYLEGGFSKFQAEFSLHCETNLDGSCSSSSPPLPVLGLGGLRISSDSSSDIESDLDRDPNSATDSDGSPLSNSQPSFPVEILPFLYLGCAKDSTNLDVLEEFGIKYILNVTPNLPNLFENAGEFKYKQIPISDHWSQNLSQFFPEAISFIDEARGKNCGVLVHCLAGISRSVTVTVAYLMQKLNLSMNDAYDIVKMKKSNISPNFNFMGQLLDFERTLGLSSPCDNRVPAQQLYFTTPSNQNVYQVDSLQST

[5] = target: Voltage-gated potassium channel subunit beta-2 (Rattus norvegicus) (UniProt P62483); assay: KvBeta enzyme negative modulators, primary screen, biochemical, NADPH fluorescence (AID 622;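 active means fluorescence slope higher than the sample average by over 3 SD, cut at about -0.22 in these data, passing the limit was not always enough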;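 further: slope of raw intensity against log time taken from 70 to 1610 s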); conditions: recombinant KvBeta, 4-cyanobenzaldehyde reduction, at 10 µM, stronger effect = higher value
Voltage-gated potassium channel subunit beta-2 (Rattus norvegicus), sequence (P62483 whole entry, looked up): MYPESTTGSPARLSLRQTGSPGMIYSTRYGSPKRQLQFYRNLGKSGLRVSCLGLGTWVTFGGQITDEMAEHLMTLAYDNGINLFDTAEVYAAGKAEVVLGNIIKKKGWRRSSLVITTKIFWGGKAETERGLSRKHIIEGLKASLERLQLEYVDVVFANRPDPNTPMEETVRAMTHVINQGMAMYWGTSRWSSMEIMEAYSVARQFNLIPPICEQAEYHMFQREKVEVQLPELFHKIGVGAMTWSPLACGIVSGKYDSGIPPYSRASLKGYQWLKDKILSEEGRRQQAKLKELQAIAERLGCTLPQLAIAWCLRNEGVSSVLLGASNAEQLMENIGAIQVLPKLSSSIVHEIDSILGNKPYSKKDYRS

[6] = target: Voltage-gated potassium channel subunit beta-2 (Rattus norvegicus) (UniProt P62483); assay: KvBeta positive modulators, primary screen, biochemical, NADPH fluorescence (AID 623); conditions: Recombinant KvBeta, NADPH fluorescence decrease slope, 10 min; at 10 µM; stronger effect = lower value;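 further: fluorescence intensity change per second fitted from 20 to 320 s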
[7] = target: Alpha-2C adrenergic receptor (Homo sapiens) (UniProt P18825); assay: modulators of alpha2C/GIRK thallium flux, primary screen, cell-based, HEK293 alpha2C/GIRK1/2 (AID 624;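 active means fluorescence slope after compound addition differing from the mean of all screened samples at 99.7% confidence, in either direction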;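 further: slope of fluorescence ratio to pre-addition baseline per second over 15 to 24 s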); conditions: thallium flux BTC fluorescence, at 10 µM, actives lie on both sides
Alpha-2C adrenergic receptor (Homo sapiens), sequence (P18825 whole entry, looked up): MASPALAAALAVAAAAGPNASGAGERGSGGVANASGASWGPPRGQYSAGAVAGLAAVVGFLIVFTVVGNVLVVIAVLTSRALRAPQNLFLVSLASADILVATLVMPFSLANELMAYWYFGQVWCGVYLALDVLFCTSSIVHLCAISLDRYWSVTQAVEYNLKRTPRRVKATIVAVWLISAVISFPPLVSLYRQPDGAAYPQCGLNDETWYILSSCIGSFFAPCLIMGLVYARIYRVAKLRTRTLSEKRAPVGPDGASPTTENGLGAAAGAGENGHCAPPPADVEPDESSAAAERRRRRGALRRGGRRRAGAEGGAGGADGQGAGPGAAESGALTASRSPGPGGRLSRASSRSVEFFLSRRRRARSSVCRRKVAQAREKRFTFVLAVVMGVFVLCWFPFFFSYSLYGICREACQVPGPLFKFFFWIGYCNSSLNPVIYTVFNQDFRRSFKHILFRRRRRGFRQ

[8] = inhibitors of larval lipid processing in zebrafish, primary screen, whole organism, PED6 fluorescence, gall bladder and intestine (AID 686;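 active means a full or partial loss of lipid-probe fluorescence in the fish gall bladder, intestine or both, judged by eye; inactive means no fluorescence loss, or compound toxic to the fish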;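 further: larvae 5 to 7 days old with five fish per well; signal comes from phospholipase A2 cleavage of quenched PED6 carried via bile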); conditions: Zebrafish larvae PED6 lipid processing, fluorescence scoring; screened at 20 µM (by protocol)
Procedure, shortened: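 Incubation: overnight exposure of larvae to compound plus PED6 / Test system: live zebrafish larvae aged 5-7 days, whole organism / Amount: 5 larvae per well / Read-out basis: visual per-well fluorescence inhibition score / Signal: visual fluorescence microscopy scoring of gall bladder, gut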

[9] = inhibitors of Chlamydomonas gravitaxis, primary screen, whole organism, Chlamydomonas reinhardtii, WT vs cilia-less mutant, absorbance, 96-well (AID 463189;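 active means inhibition at or above 50% relative to wild type and mutant plate controls; inactive means inhibition below 50%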;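 further: 0% = wild type cc124 cells in DMSO and 100% = ciliumless bld1 mutant cells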); conditions: OD600 absorbance, 2 days, at 10 µM, stronger effect = higher value
[10] = measured here: cell density z-score
[11] = measured here: nuclear c-Myc green intensity z-score
[12] = measured here: nuclear pErk red intensity z-score, stronger effect = higher value

In the case of `CCCCOc1ccc(C)cc1CN(CCO)CCO`, the cell count [1] was 552, the inhibition [1] was -8% (inactive) and the inhibition [2] was -87% (inactive). The nuclei count [2] was 111%, the z-score [3, 10] was -1.69 and the z-score [3, 11] was -0.122. For the same compound, the z-score [3, 12] was -1.5, the inhibition [4] was 1.9e-07% (inactive) and the fluorescence slope [5] was -0.506 (inactive). The NADPH fluorescence slope [6] was -1.2e-05 (inactive), the slope [7] was 0.0065 (inactive) and the outcome [8] was “inactive”. The inhibition [9] was -2.14% (inactive).

For `CC1(C)Cc2c(sc3nc4n(c(=N)c23)CCC4)CO1`, the cell count [1] was 678, the inhibition [1] was -24.9% (inactive) and the inhibition [2] was -38.1% (inactive). For the same compound, the nuclei count [2] was 164%, the z-score [3, 10] was -0.552 and the z-score [3, 11] was 1.24. The z-score [3, 12] was 2.19, the inhibition [4] was -13.9% (inactive) and the fluorescence slope [5] was -0.416 (inactive). The NADPH fluorescence slope [6] was -4.6e-05 (inactive), the slope [7] was 0.00517 (inactive) and the outcome [8] was “inactive”. For the same compound, the inhibition [9] was -6.56% (inactive).

With `CSc1nnc(C)c(=O)[nH]1` the cell count [1] was 627, the inhibition [1] was 3.2% (inactive) and the inhibition [2] was -23.8% (inactive). It also gave a nuclei count [2] of 149%, a z-score [3, 10] of 0.361 and a z-score [3, 11] of -1.1. For the same compound, the z-score [3, 12] was -0.0421, the inhibition [4] was -1.12% (inactive) and the fluorescence slope [5] was -0.463 (inactive). For the same compound, the NADPH fluorescence slope [6] was -0.000266 (inactive), the slope [7] was 0.00552 (inactive) and the outcome [8] was “inactive”. For the same compound, the inhibition [9] was 6% (inactive).

For `CCOC(=O)C1=C(C)N=C2SC(C)C(=O)N2C1c1ccc(OC(C)=O)c(OC)c1` (stereo unspecified), the cell count [1] was 364, the inhibition [1] was -4% (inactive) and the inhibition [2] was -11.8% (inactive). It also gave a nuclei count [2] of 184%, a z-score [3, 10] of 0.885 and a z-score [3, 11] of -1.84. The z-score [3, 12] was 1.33, the inhibition [4] was -4.59% (inactive) and the fluorescence slope [5] was -0.413 (inactive). For the same compound, the NADPH fluorescence slope [6] was -0.000136 (inactive), the slope [7] was 0.00549 (inactive) and the outcome [8] was “inactive”. The inhibition [9] was 21.6% (inactive).

For `CC1C[C@@]2(NC(=O)NC2=O)C(C)CN1C` (stereo partly specified), the cell count [1] was 510, the inhibition [1] was -6.8% (inactive) and the inhibition [2] was -91.9% (inactive). For the same compound, the nuclei count [2] was 118%, the z-score [3, 10] was 1.06 and the z-score [3, 11] was -0.13. The z-score [3, 12] was -0.779, the inhibition [4] was -3.98% (inactive) and the fluorescence slope [5] was -0.499 (inactive). For the same compound, the NADPH fluorescence slope [6] was -0.000117 (inactive), the slope [7] was 0.00539 (inactive) and the outcome [8] was “inactive”. For the same compound, the inhibition [9] was 6.02% (inactive).

For `CCOc1ccc(-c2nn3c(-c4ccc(OC)cc4)nnc3s2)cc1`, the cell count [1] was 620, the inhibition [1] was -14.6% (inactive) and the inhibition [2] was -58.9% (inactive). The nuclei count [2] was 162%, the z-score [3, 10] was 0.559 and the z-score [3, 11] was -1.74. The z-score [3, 12] was 0.0677, the inhibition [4] was 2.92% (inactive) and the fluorescence slope [5] was -0.443 (inactive). For the same compound, the NADPH fluorescence slope [6] was -7.7e-05 (inactive), the slope [7] was 0.00846 (inactive) and the outcome [8] was “inactive”. For the same compound, the inhibition [9] was 5.79% (inactive).

With `COc1cccc(OC)c1OCC(C)CNCC1CCCO1` (stereo unspecified) the cell count [1] was 524, the inhibition [1] was -5.6% (inactive) and the inhibition [2] was -156% (inactive). It also gave a nuclei count [2] of 123%, a z-score [3, 10] of -1 and a z-score [3, 11] of 1.14. The z-score [3, 12] was 1.28, the inhibition [4] was 9.39% (inactive) and the fluorescence slope [5] was -0.524 (inactive). For the same compound, the NADPH fluorescence slope [6] was -5e-05 (inactive), the slope [7] was 0.00511 (inactive) and the outcome [8] was “inactive”. For the same compound, the inhibition [9] was 11.3% (inactive).

— PubChem BioAssay
